Test results taken from PubChem BioAssay AID624060 (Southern Research Specialized Biocontainment Screening …, 2012).

System: UPEC UTI89 capsule, orcinol assay OD572
Test: inhibitors of UPEC UTI89 surface capsule formation, confirmation, orthogonal assay for bacterial capsule biogenesis inhibitors, orcinol colorimetric, OD572, set 2 (AID 624060)
Settings: at 100 µM; stronger effect = lower value
In short: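 Test system – UPEC UTI89 plus ΔkpsM mutant · Doses – one dose, 100 µM · Schedule – hydrolysis 1 h, 80 °C · Signal – orcinol color, OD 572 nm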

## CCOc1ccc(-c2cc(NC(=O)c3c(F)cccc3F)c(C(=O)O)s2)cc1
  capsule formation: 21%
